# Bioassay records: PubChem BioAssay, Johns Hopkins Ion Channel Center
# An excerpt weighted towards active compounds, which were near 3.1% of everything screened.
# KCNK9 inh = human KCNK9 channel inhibition. Q9NPC2. HEK293 KCNK9, FluxOR thallium flux fluorescence; stronger effect = lower value. B-score at 10 µM. actives 1.2% (n = 310,000). AID 488922;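 active = ratio B-score over 3 SD below the library mean, with starting fluorescence within 5 SD of its mean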;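 note: negative B-score means less thallium flux so channel inhibition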
# Target sequence (Q9NPC2 whole entry, looked up): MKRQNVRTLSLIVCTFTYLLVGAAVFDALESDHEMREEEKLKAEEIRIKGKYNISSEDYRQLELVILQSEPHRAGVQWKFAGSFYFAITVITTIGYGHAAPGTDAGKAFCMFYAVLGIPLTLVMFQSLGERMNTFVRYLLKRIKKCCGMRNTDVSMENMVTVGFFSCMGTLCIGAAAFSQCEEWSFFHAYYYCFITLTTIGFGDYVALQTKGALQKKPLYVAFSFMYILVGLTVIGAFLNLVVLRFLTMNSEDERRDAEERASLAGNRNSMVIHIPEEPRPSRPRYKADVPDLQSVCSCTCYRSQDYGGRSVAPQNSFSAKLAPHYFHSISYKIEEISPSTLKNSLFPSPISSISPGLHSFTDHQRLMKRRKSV
# hERG rescue = compounds protecting human hERG from proarrhythmic drug block; CHO-hERG, FluxOR thallium flux, dofetilide IC70 present; activation (rescue from dofetilide block), less the hit threshold, % at 10 µM; actives 0.51% (n = 310,000); AID 1511;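 active = activation above the mean of controls blocked by dofetilide plus 5 SD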;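 note: thallium influx through hERG after potassium depolarization seen as dye fluorescence rise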
# KCNQ1 act = human KCNQ1 channel potentiation or activation; P51787; CHO-K1 KCNQ1, thallium flux FluxOR fluorescence; stronger effect = higher value; B-score at 10 µM; actives 0.35% (n = 310,000); AID 2648;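 active = fluorescence ratio B-score, a plate-corrected score, at least three library SD, with initial intensity B-score within 5 SD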
#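 Medium – assay buffer, equal DMSO in all wells · Material – CHO-K1 cell line with stable KCNQ1 potassium channel expression · Signal – kinetic FluxOR thallium fluorescence, 10-s 1-Hz baseline, 110-s post-stimulus read · Compound – single concentration per compound, DMSO matched to controls · Schedule – 37 °C overnight plating, 90-min dark dye load, 20-min compound pretreatment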
# KCNQ1 block = inhibitors of human KCNQ1 potassium channel; P51787; CHO-K1 KCNQ1, FluxOR thallium flux fluorescence; stronger effect = higher value; B-score at 10 µM; actives 1.3% (n = 310,000);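 active = compounds whose thallium flux B-score, printed positive for inhibition, exceeds three library SD while starting fluorescence stays within three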;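 note: channel opened by potassium depolarization with thallium stimulus after 20 min compound exposure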
# KCNK3 inh = human KCNK3 channel inhibition, primary screen | AID 602410 | B-score at 10 µM | CHO-KCNK3 thallium flux, FluxOR fluorescence; stronger effect = lower value | actives 0.84% (n = 340,000) | O14649;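 active = B-score under library mean minus 4 SD, starting fluorescence ratio at most library mean plus 5 SD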;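 note: more negative B-score means stronger inhibition of thallium flux through KCNK3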
# KCNK9 block conf = confirmation of human KCNK9 potassium channel inhibitors; shares compounds with KCNK9 inh; HEK293 KCNK9 cells, FluxOR thallium flux fluorescence; inhibition, % at 10 µM; actives 43% (n = 4,900);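 active = thallium signal inhibited by more than 5 SD of the compound-free buffer control wells, on both duplicate plates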;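 note: 0% = assay buffer control wells without compound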
# Kir21 sel = selectivity of KCNK9 modulators against mouse Kir2.1; inhibition, % at 10 µM; Kir2.1 cells, FluxOR thallium flux fluorescence; shares compounds with KCNK9 inh; actives 4% (n = 4,900);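 active = thallium signal drop more than 5 SD beyond the mean of the no-compound control wells, seen in both duplicate plates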;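 note: signal is fluorescence rise after thallium addition divided by baseline fluorescence; plate controls were assay buffer only for no effect and full block by chlorpromazine control for full effect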
# KCNK9 uninduced = second check of KCNK9 modulator effects in non-induced HEK293 cells | FluxOR thallium flux | shares compounds with KCNK9 inh | inhibition, % at 10 µM | actives 40% (n = 4,900);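 active = thallium signal drop beyond 5 SD of the untreated control mean, on both duplicate plates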;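 note: plate controls were buffer only IC0 wells for no effect and SID17386958 at its maximal inhibitory level for full effect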
# An asterisk follows results filed as active; i = inactive; x = no result given.
SMILES,KCNK9 inh,hERG rescue,KCNQ1 act,KCNQ1 block,KCNK3 inh,KCNK9 block conf,Kir21 sel,KCNK9 uninduced
CCCOc1ccc(-c2c(=O)n(O)c3ccccc3[n+]2[O-])cc1,-8.88*,28.3*,i,i,i,i,i,i
Cc1cccn2c(/C=N/OCc3cccc(F)c3)c(-c3ccc(Cl)cc3)nc12,i,-19.9,i,i,i,x,x,x
COc1ccc(C)cc1N(C(=O)c1ccccc1F)c1nc2ccccc2s1,-9.73*,-13.0,i,i,i,45.5%*,i,36.0%*
CCOc1cc(CNc2ncc(-c3ccc(OC)cc3)n2C)ccc1O,i,-10.2,i,i,i,x,x,x
CCN1C(=O)c2cccc3c(Cl)ccc(c23)C1=O,i,-4.8,i,i,i,x,x,x
CCCC(C)NC(=O)c1cc(Cl)ccc1OC (stereo not given),i,-5.0,i,i,i,x,x,x
O=C(NCc1ccccc1)C(c1ccc(F)cc1)N(C(=O)c1csnn1)C1CCCC1 (stereo not given),i,-4.3,i,i,i,x,x,x
O=C(Nc1ccc2c(c1)N(S(=O)(=O)c1cccs1)CCC2)c1c(F)cccc1Cl,-11.4*,-13.1,i,i,i,i,i,36.5%*
COc1ccccc1N(C)S(=O)(=O)c1ccc(C(=O)N(C)Cc2ccc(OC(F)F)cc2)cc1,x,x,x,x,i,x,x,x
Oc1ccc(Br)cc1/C=N/n1c(-c2ccccc2)n[nH]c1=S,i,-11.6,i,i,i,x,x,x
CNC[C@H](Cc1ccccc1)NC[C@@H](Cc1cccc2ccccc12)NCCc1ccc(C)cc1,-9.51*,-28.0,i,11*,i,70.0%*,76.0%*,57.5%*
COc1ccccc1-n1c(SCC(=O)Nc2cccc(S(N)(=O)=O)c2)nc2ccccc2c1=O,-8.45*,-16.0,i,i,i,34.0%*,i,i
Cc1cc(C)cc(NC(=O)CCCN2C(=O)C(c3ccccc3)Oc3cccnc32)c1 (stereo not given),i,-7.8,i,i,i,x,x,x
Cc1ccc(CNC(=O)COC(=O)CCC(=O)c2cccs2)cc1,i,-7.9,i,i,i,x,x,x
Cc1cccc(-c2noc(-c3ccccc3C(=O)NCc3ccco3)n2)c1,i,-9.7,i,i,i,x,x,x
CCOCCCNC(=S)NCCNc1nc2ccc(C)cc2cc1C#N,-8.33*,-8.5,i,i,i,i,i,i
COc1ccc(S(=O)(=O)N2CCCCCC2)cc1NC(=O)CN(C)Cc1ccc2c(c1)OCO2,x,x,x,x,i,x,x,x
N#Cc1ccsc1NC(=O)CN(Cc1ccccc1)Cc1ccccc1,-16.9*,-7.2,i,6*,i,68.0%*,i,59.0%*
Cc1cccc(C(=O)N2CCCC(N3CCN(c4cccc(Cl)c4)CC3)C2)n1 (stereo not given),i,-9.7,i,i,i,i,i,i
COc1ccc(NC(=O)NC2CCCCCCC2)cc1OC,i,-9.2,i,i,i,x,x,x
COc1ccc(C2C(C)C(=O)C(C)C(c3ccc(OC)cc3)N2N=O)cc1 (stereo not given),x,x,x,x,i,x,x,x
COc1cccc(NC(=O)c2sc3nc(N4CCOCC4)c4c(c3c2N)CCCC4)c1,-11*,-16.1,i,i,i,i,i,i
COc1ccc2oc(C(=O)NCC(c3ccco3)N(C)C)c(C)c2c1 (stereo not given),i,-11.2,i,i,i,x,x,x
O=S(=O)(NC1C2CC3CC(C2)CC1C3)c1ccc(F)cc1 (stereo not given),x,x,x,x,i,x,x,x
COC(=O)CSc1snnc1-c1ccc(Cl)cc1Cl,i,-0.5,i,i,i,x,x,x
SMILES,KCNK9 inh,hERG rescue,KCNQ1 act,KCNQ1 block,KCNK3 inh,KCNK9 block conf,Kir21 sel,KCNK9 uninduced
CCC(=O)N(Cc1ccco1)c1nc(-c2ccccc2)cs1,i,-8.8,i,i,i,x,x,x
Cc1cc(Cl)ccc1OCC(=O)N1CCCN(C(=O)COc2ccc(Cl)cc2C)CC1,i,-13.6,i,i,i,x,x,x
COc1cccc(CNC(=O)C23CN(Cc4ccccc4)CC2C(c2ccc([N+](=O)[O-])cc2)=NO3)c1 (stereo not given),i,-5.2,i,i,i,i,i,i
COc1ccc(C2Nc3ccccc3C(=O)N2Cc2ccco2)cc1COc1ccccc1F (stereo not given),-9.03*,-7.3,i,i,i,46.5%*,i,33.5%*
O=C(Nc1ccc(Cl)cc1C(=O)Nc1ccc(Br)cn1)c1ccco1,-11.6*,-9.0,i,i,i,53.0%*,i,i
CCN(CC)S(=O)(=O)c1ccc(C(=O)NCC(=O)NCCCc2ccccc2)cc1,i,-9.8,i,i,i,x,x,x
COc1ccccc1C(=O)NC(=O)COC(=O)c1ccc(C)o1,i,-9.1,i,i,i,x,x,x
Cc1cccc(NC(=S)N/N=C(\c2ccccc2)C(C)C)c1,i,-3.4,i,i,i,i,i,i
COc1ccc(C)cc1N(C(=O)c1ccccc1)c1nc2ccccc2s1,-10.4*,-4.4,i,i,i,41.5%*,i,32.0%*
CCCCCn1c2c(c(=N)c3ccccc31)CCC2,i,-25.4,i,i,i,x,x,x
CC(SC1=NCCS1)C(=O)Nc1nnc(-c2ccc(Br)cc2)s1 (stereo not given),-17.9*,-5.7,i,i,i,i,i,22.5%*
O=C(c1c[nH]c2ccccc12)C(Cl)c1ccccc1 (stereo not given),i,0.3,i,i,i,x,x,x
NC(=O)c1cc(C(=O)Cc2ccc(Cl)cc2)c[nH]1,i,0.1,i,i,i,x,x,x
COc1ccccc1/C=N/NC(=O)c1cccc(NC(=O)c2ccccc2C)c1,i,-12.6,i,i,i,x,x,x
CN(c1ccccc1)S(=O)(=O)c1cccc(NC(=O)Cc2n[nH]c(=O)c3ccccc23)c1,x,x,x,x,i,x,x,x
O=C(NCCc1ccccc1)c1oc2ccccc2c1COc1ccccc1,i,-13.7,i,6*,i,i,i,i
CCCNC(=O)c1nnsc1S(=O)c1ccc(Cl)cc1 (stereo not given),i,-13.2,i,i,i,x,x,x
O=C(NCC(c1ccco1)N1CCCC1)c1cc2ccccc2s1 (stereo not given),x,x,x,x,i,x,x,x
